Data published in ChEMBL document CHEMBL1158782, “Cytotoxic germacrane sesquiterpenes from the aerial parts of Santolina insularis” (J Nat Prod, 2005).

Experiments:
Caco-2 = assay: Cytotoxicity against human Caco-2 cells after 24 hrs by MTT assay; type: functional, cell-based; details: Caco-2, 24 h
Method in brief: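 Caco-2 cells kept in DMEM with 10% FBS, 25 mM HEPES, 100 U/mL penicillin and 100 µg/mL streptomycin at 37 °C under humidified 5% CO2. Seeded at 1 × 10^4/well for 48 h, then exposed to compounds (0.1-10 µg/mL) for 24 h. MTT (5 mg/mL) added for 3 h at 37 °C, formazan dissolved in DMSO, OD490 read. IC50 reported.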

[1] = Cytotoxicity against mouse peritoneal macrophages cells after 24 hrs by MTT assay; type: cell-based; details: Macrophage
Method in brief: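 Mouse cells harvested 4 days after intraperitoneal 10% thioglycollate, about 70% macrophages. Plated at 1 × 10^5/well and left to adhere for 3 h in DMEM with 10% FBS, 2 mM L-glutamine, 25 mM HEPES, antibiotics and 5 mM sodium pyruvate at 37 °C. Treated 24 h with compounds at 0.1-10 µg/mL. MTT (5 mg/mL) for 3 h, DMSO solubilization, OD490 read.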

| Structure (SMILES) | IC50 (Caco-2) | IC50 [1] |
| --- | --- | --- |
| C/C1=C/C[C@@H](C(C)C)[C@@H](O)[C@@H]2O[C@@]2(C)C[C@@H](O)[C@@H]1O | 1.1 µM | ≥ 10 µg/mL |
| C=C1C[C@@H](O)[C@H](O)[C@]2(C)CC[C@@H](C(C)C)[C@@H](O)[C@@H]1O2 | 3.7 µM | ≥ 10 µg/mL |
| C=C1CC[C@@H](C(C)C)[C@@H](O)/C=C(\C)[C@H](O)CC1=O | – | ≥ 10 µg/mL |
| C=C1C[C@@H](O)/C=C(\C)CC[C@@H](C(C)C)[C@@H](O)C1 | – | ≥ 10 µg/mL |
| CC(=O)O[C@H]1/C=C(\C)CC[C@@H](C(C)C)[C@@H](O)[C@@H]2O[C@@]2(C)C1 | – | ≥ 10 µg/mL |
| C/C1=C\[C@H](O)C[C@]2(C)O[C@H]2[C@H](O)[C@H](C(C)C)CC1 | – | ≥ 10 µg/mL |
| C=C1C[C@@H](O)[C@H](O)/C(C)=C\C[C@@H](C(C)C)[C@@H](O)[C@@H]1O | – | ≥ 10 µg/mL |
| C/C1=C\[C@H](O)C/C(C)=C/[C@H](O)[C@H](C(C)C)CC1 | – | ≥ 10 µg/mL |
| CC(C)[C@@H]1CC[C@]2(C)O[C@H]2[C@H](O)C[C@]2(C)O[C@H]2[C@@H]1O | – | ≥ 10 µg/mL |
